Measured values gathered from unrelated publications.
Protocols differ between the studies behind these lines. pIC50: −log10 of the molar value.
Target: Voltage-gated inwardly rectifying potassium channel KCNH2 (KCNH2, Homo sapiens, UniProt Q12809)

| SMILES | assay | system | setting | pIC50 |
| --- | --- | --- | --- | --- |
| Cc1ccc(OCC(=O)N[C@@H](Cc2c[nH]c3ccccc23)C(=O)OC(C)C)cc1 | ion current, inhibitor, patch clamp | HEK293 |  | < 4.30 |
| FC(F)(F)CN1CC(n2cc(Oc3ccn4nc(Cl)cc4n3)cn2)C1 | ion current, inhibitor, patch clamp |  |  | < 4.52 |
| CC(C)(C)c1sc2ncnc(Oc3c(F)cccc3OC(F)(F)F)c2c1-c1ccc(Cl)cc1 | ion current, inhibitor, patch clamp |  |  | ~4.55 |
| C=CCn1c(=O)c2cnc(Nc3ccc(N4CCN(C)CC4)cc3)nc2n1-c1ccc2c(n1)[C@@](O)(CC)CC2 | ion current, inhibitor |  |  | < 4.52 |
| CCOC(=O)C1=C(CN2CCC[C@@H]2C(=O)Nc2ccc(B(O)O)cc2)NC(c2nccs2)=N[C@H]1c1ccc(F)cc1Br | ion current, inhibitor, patch clamp | HEK293 | pH 7.4 | 5.18 |
| NC/C(=C\F)COc1cccc(Cn2c(=S)[nH]c(=O)c3[nH]cnc32)c1 | ion current, inhibitor |  |  | < 4.00 |
| Cc1ccc2c(c1)C(=O)[C@]1(O)CCN(c3ccc4nc(C)ccc4c3)C1=N2 | ion current, inhibitor |  |  | 5.27 |
| N=C(CC(O)c1cc2c(F)cc(F)cc2c2cc(C(F)(F)F)ccc12)Nc1ccc(Br)cc1 (centres unmarked) | ligand displacement, FP |  |  | 5.71 |
